Data: ChEMBL document CHEMBL4190234, “Design, synthesis and anticancer activity of new monastrol analogues bearing 1,3,4-oxadiazole moiety” (Eur J Med Chem, 2017)

Tests used:
[1] = test system: MOLT-4; experiment: Cell cycle arrest in human MOLT4 cells assessed as accumulation at G2/M phase at 0.16 uM after 24 hrs by propidium iodide staining based flow cytometry (reference value: 4.35%); assay type: functional
How it was run: (§1)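 MOLT-4 cells (1×10^6) exposed 24 h to 0.160 or 0.430 μM test agent, DMSO (0.002%) control; trypsinized, washed in ice-cold PBS, fixed in ice-cold 70% ethanol ≥2 h at 4°C, washed, stained with propidium iodide DNA kit; cell cycle distribution (pre-G, G0/G1, S, G2/M) by flow cytometry.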

[2] = test system: MOLT-4; experiment: Cell cycle arrest in human MOLT4 cells assessed as accumulation at S phase at 0.16 uM after 24 hrs by propidium iodide staining based flow cytometry (reference value: 20.55%); assay type: functional; how it was run: as §1
[3] = test system: MOLT-4; experiment: Induction of apoptosis in human MOLT4 cells assessed as late apoptotic cells at 0.16 uM after 24 hrs by Annexin V-FITC/propidium iodide staining based flow cytometry (reference value: 0.24%); assay type: functional
[4] = test system: MOLT-4; experiment: Growth inhibition of human MOLT4 cells incubated for 24 hrs by MTT assay; assay type: functional, cell-based; conditions: MOLT-4, 24 h
[5] = test system: MOLT-4; experiment: Cell cycle arrest in human MOLT4 cells assessed as accumulation at G0/G1 phase at 0.16 uM after 24 hrs by propidium iodide staining based flow cytometry (reference value: 74.22%); assay type: functional; how it was run: as §1
[6] = test system: MOLT-4; experiment: Induction of apoptosis in human MOLT4 cells assessed as increase in apoptotic cells at 0.16 uM after 24 hrs by Annexin V-FITC/propidium iodide staining based flow cytometry relative to control; assay type: functional
[7] = test system: MOLT-4; experiment: Induction of apoptosis in human MOLT4 cells assessed as necrotic cells at 0.16 uM after 24 hrs by Annexin V-FITC/propidium iodide staining based flow cytometry (reference value: 0.11%); assay type: functional
[8] = test system: HL-60(TB); experiment: Growth inhibition of human HL-60(TB) cells incubated for 24 hrs by MTT assay; assay type: functional, cell-based; conditions: HL-60, 24 h
How it was run: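 Cells at 1.2-1.8×10^4 cells/ml in DMEM with 10% FBS, 10 µg/ml insulin and 1% penicillin/streptomycin, plated overnight at 37°C. Serial 10-fold dilutions added to 0.01–100 µM final, medium as negative control, 24 h. MTT (5 mg/ml) added for 4 h, formazan dissolved in acid-isopropanol, A490 read. Eight separate experiments; percent viable cells used to derive IC50.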

[9] = test system: MOLT-4; experiment: Induction of apoptosis in human MOLT4 cells assessed as early apoptotic cells at 0.16 uM after 24 hrs by Annexin V-FITC/propidium iodide staining based flow cytometry (reference value: 0.53%); assay type: functional
[10] = test system: MOLT-4; experiment: Induction of apoptosis in human MOLT4 cells assessed as live cells at 0.16 uM after 24 hrs by Annexin V-FITC/propidium iodide staining based flow cytometry (reference value: 99.12%); assay type: functional
[11] = test system: MOLT-4; experiment: Cell cycle arrest in human MOLT4 cells assessed as accumulation of apoptotic cells in pre-G phase at 0.16 uM after 24 hrs by propidium iodide staining based flow cytometry (reference value: 0.88%); assay type: functional; how it was run: as §1
[12] = test system: MOLT-4; experiment: Potency index, ratio of monastrol IC50 to compound IC50 for human MOLT4 cells; assay type: functional
[13] = test system: HL-60(TB); experiment: Potency index, ratio of monastrol IC50 to compound IC50 for human HL-60(TB) cells; assay type: functional
[14] = test system: HL-60(TB); experiment: Induction of apoptosis in human HL-60(TB) cells assessed as early apoptotic cells at 0.112 uM after 24 hrs by Annexin V-FITC/propidium iodide staining based flow cytometry (reference value: 0.84%); assay type: functional
[15] = test system: HL-60(TB); experiment: Cell cycle arrest in human HL-60(TB) cells assessed as accumulation of apoptotic cells in pre-G phase at 0.112 uM after 24 hrs by propidium iodide staining based flow cytometry (reference value: 1.44%); assay type: functional
[16] = test system: HL-60(TB); experiment: Cell cycle arrest in human HL-60(TB) cells assessed as accumulation at G2/M phase at 0.112 uM after 24 hrs by propidium iodide staining based flow cytometry (reference value: 7.29%); assay type: functional
[17] = test system: HL-60(TB); experiment: Induction of apoptosis in human HL-60(TB) cells assessed as live cells at 0.112 uM after 24 hrs by Annexin V-FITC/propidium iodide staining based flow cytometry (reference value: 98.57%); assay type: functional
[18] = test system: HL-60(TB); experiment: Induction of apoptosis in human HL-60(TB) cells assessed as increase in apoptotic cells at 0.112 uM after 24 hrs by Annexin V-FITC/propidium iodide staining based flow cytometry relative to control; assay type: functional
[19] = test system: HL-60(TB); experiment: Induction of apoptosis in human HL-60(TB) cells assessed as necrotic cells at 0.112 uM after 24 hrs by Annexin V-FITC/propidium iodide staining based flow cytometry (reference value: 0.2%); assay type: functional
[20] = test system: HL-60(TB); experiment: Cell cycle arrest in human HL-60(TB) cells assessed as accumulation at G0/G1 phase at 0.112 uM after 24 hrs by propidium iodide staining based flow cytometry (reference value: 68.43%); assay type: functional
[21] = test system: HL-60(TB); experiment: Cell cycle arrest in human HL-60(TB) cells assessed as accumulation at S phase at 0.112 uM after 24 hrs by propidium iodide staining based flow cytometry (reference value: 22.84%); assay type: functional
[22] = test system: HL-60(TB); experiment: Induction of apoptosis in human HL-60(TB) cells assessed as late apoptotic cells at 0.112 uM after 24 hrs by Annexin V-FITC/propidium iodide staining based flow cytometry (reference value: 0.39%); assay type: functional

Structure (SMILES): CCOC(=O)C1=C(C)NC(SCc2nnc(-c3ccc(Cl)cc3)o2)=NC1c1ccc(Cl)cc1Cl (stereo not given)
- Activity [1]: 26.61%
- Activity [2]: 17.04%
- Activity [3]: 5.89%
- IC50 [4]: 80 nM
- Activity [5]: 38.52%
- fold change (FC) [6]: 21
- Activity [7]: 1.46%
- IC50 [8]: 153 nM
- Activity [9]: 10.48%
- Activity [10]: 82.17%
- Activity [11]: 17.83%
- Ratio IC50 [12]: 3

Structure (SMILES): CCOC(=O)C1=C(C)NC(SCc2nnc(-c3ccc(Cl)cc3)o2)=NC1c1ccc(Cl)cc1 (stereo not given)
- Ratio IC50 [13]: 1.5
- IC50 [4]: 623 nM
- IC50 [8]: 103 nM

Structure (SMILES): CCOC(=O)C1=C(C)NC(SCc2nnc(-c3ccc(Cl)cc3)o2)=NC1c1ccc(Br)cc1 (stereo not given)
- IC50 [4]: 86 nM
- IC50 [8]: 143 nM
- Ratio IC50 [12]: 3

Structure (SMILES): CCOC(=O)C1=C(C)NC(SCc2nnc(-c3ccc(Cl)cc3)o2)=NC1c1cccc(Cl)c1 (stereo not given)
- Ratio IC50 [13]: 2.5
- Activity [14]: 17.09%
- Activity [15]: 24.72%
- Activity [16]: 14.81%
- Activity [17]: 75.28%
- fold change (FC) [18]: 19.3
- IC50 [4]: 1790 nM
- Activity [19]: 1.36%
- IC50 [8]: 56 nM
- Activity [20]: 32.88%
- Activity [21]: 27.59%
- Activity [22]: 6.67%
